Reference: ChEMBL document CHEMBL1125203, “The synthesis and antiviral activity of some 4'-thio-2'-deoxy nucleoside analogues” (J Med Chem, 1991)
Values after ≈ are worked out from the molar mass of the structure shown.

Columns and labels:
[1] = system: MRC5; assay: Minimum inhibitory concentration required to reduce cytopathogenicity of Herpes Virus-1 (HSV-1) in MRC -5 cells by 50%.; type: functional; conditions: Homo sapiens
Outline: (§1)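 Plaque reduction: confluent monolayers (HSV-2 in Vero, HSV-1 in MRC-5) infected and overlaid with nutrient agarose holding doubling drug dilutions. Plaques counted after 5 days as % of control, plotted against log concentration, and IC50 read from the plot.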

[2] = system: Vero; assay: Minimum inhibitory concentration required to reduce cytopathogenicity of Herpes Virus-2 (HSV-2) in vero cells by 50%.; type: functional; conditions: Chlorocebus sabaeus; outline: as §1
[3] = system: MT4; assay: Inhibitory dose required to reduce the viability of MT-4 cells by 50%; type: functional, Homo sapiens
Outline: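 Mock-infected MT-4 cells on the same plate as the HIV test, drug at 100, 10, 1 and 0.1 µM, triplicate wells. Growth inhibition assessed after 5 days by MTT uptake into viable cells, acidified propan-2-ol extraction and spectrophotometric reading.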

[4] = system: MRC5; assay: Minimum inhibitory concentration required to reduce cytopathogenicity of Varicella Zoster Virus (VZV) in MRC-5 cells by 50%.; type: functional; conditions: Homo sapiens
[5] = system: Vero; assay: Inhibitory dose required to reduce the viability of vero cells by 50%; type: functional, Chlorocebus sabaeus
[6] = system: MRC5; assay: Minimum inhibitory concentration required to reduce cytopathogenicity of Cytomegalovirus Virus (CMV) in MRC-5 cells by 50%.; type: functional; conditions: Homo sapiens
Outline: (§2)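 MRC-5 monolayers in 24-well panels, infected after 24 h and overlaid with 0.5% indubiose A37 medium containing drug at 10 and 100 µM. After 5 days, giant cells (plaques) stained with methylene blue and examined microscopically.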

[7] = system: MT4; assay: Minimum inhibitory concentration required to reduce cytopathogenicity of human immunodeficiency virus-1 (HIV-1) in MT-4 cells by 50%; No activity below ID50 observed; type: functional, cell-based
[8] = system: MRC5; assay: Minimum inhibitory concentration required to reduce cytopathogenicity of cytomegalovirus (CMV) in MRC-5 cells by 50%.; type: functional; conditions: Homo sapiens; outline: as §2
[9] = Half life was measured in mice.; type: ADME, organism-based; conditions: mouse, in vivo
[10] = system: Mus musculus; assay: Toxicity of compound was measured after ip administration to mice.; type: organism-based; conditions: in vivo
[11] = Maximum plasma level was measured in mice.; type: ADME, organism-based; conditions: mouse, read-out: Max plasma level

SMILES | MIC50 [1] | MIC50 [2] | ID50 [3] | MIC50 [4] | ID50 [5] | MIC50 [6] | MIC50 [7] | MIC50 [8] | half-life [9] | Toxicity [10] | Cmax [11]
O=c1[nH]c(=O)n([C@@H]2C[C@H](O)[C@@H](CO)S2)cc1/C=C/Br | > 500 µM | > 500 µM | > 500 µM |  |  |  |  |  |  |  | 
O=c1[nH]c(=O)n([C@H]2C[C@H](O)[C@@H](CO)O2)cc1/C=C/Br [BRIVUDINE] | 0.03 µM (≈ 0.00999 µg/mL) | 12 µM (≈ 4 µg/mL) |  | 0.02 µM (≈ 0.00666 µg/mL) | > 500 µM | > 100 µM |  |  |  |  | 
Nc1nc2c(ncn2COCCO)c(=O)[nH]1 [ACYCLOVIR] | 1.3 µM (≈ 0.293 µg/mL) | 1.8 µM (≈ 0.405 µg/mL) |  |  | > 500 µM | 100 µM (≈ 22.5 µg/mL) |  |  |  |  | 
Cc1cn(C2CC(N=[N+]=[N-])C(CO)S2)c(=O)[nH]c1=O (stereo not given) | > 100 µM | > 100 µM | > 100 µM |  | > 100 µM |  | No activity |  |  |  | 
Cc1cn([C@@H]2C[C@H](O)[C@@H](CO)S2)c(=O)[nH]c1=O | > 100 µM | > 100 µM | > 100 µM |  | > 100 µM |  |  |  |  |  | 
Cc1cn([C@H]2C[C@H](O)[C@@H](CO)S2)c(=O)[nH]c1=O [4'-THIOTHYMIDINE] | 0.37 µM (≈ 0.0956 µg/mL) | 2.3 µM (≈ 0.594 µg/mL) | 1 µM | 10 µM (≈ 2.58 µg/mL) | 7.1 µM |  | No activity | 0.98 µM (≈ 0.253 µg/mL) | 1 h | > 40 mg/kg | > 35 µM
O=c1[nH]c(=O)n([C@H]2C[C@H](O)[C@@H](CO)S2)cc1/C=C/Br | 0.6 µM (≈ 0.21 µg/mL) | 10 µM (≈ 3.49 µg/mL) | > 500 µM | 0.08 µM (≈ 0.0279 µg/mL) | > 500 µM |  | No activity |  | 2 h | > 40 mg/kg | > 50 µM
